# In ChEMBL document CHEMBL4364301 (Eur J Med Chem, 2019):
# Tests used:
# Assay type in all cases: functional
# [1] = system: DU-145; test: Antiproliferative activity against human DU145 cells assessed as reduction in cell growth incubated for 96 hrs by propidium iodide based 2D monolayer assay; conditions: DU-145, 96 h
# Procedure, shortened: (§1)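 After 24 h recovery, compound in medium or medium alone (control wells) was added at 10 half-log concentrations from 0.0032 to 100 µM, in triplicate, with at most 0.3% DMSO. After 96 h, wells were PBS-washed, stained with 7 µg/ml PI and 0.1% Triton X-100, and fluorescence read at 530/620 nm. IC50 came from a 4-parameter fit, geometric mean.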
# [2] = system: LNCaP; test: Antiproliferative activity against human LNCAP cells assessed as reduction in cell growth incubated for 96 hrs by propidium iodide based 2D monolayer assay; procedure, shortened: as §1
# [3] = system: VCaP; test: Antiproliferative activity against human VCaP cells assessed as reduction in cell growth incubated for 96 hrs by propidium iodide based 2D monolayer assay
# Procedure, shortened: (§2)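 VCaP cells in RPMI 1640 with 10% FCS at 37 °C, 5% CO2, seeded 4,000–20,000 cells/well and left 24 h before dosing. Compounds from DMSO stocks were diluted in half-log steps in medium, 10 concentrations 0.0032–100 μM, triplicate wells, max 0.3% DMSO. After 96 h, cells were washed, stained with 7 μg/ml propidium iodide plus 0.1% Triton X-100 for 1–2 h at room temperature, and fluorescence read at ex 530/em 620 nm.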
# [4] = system: VCaP; test: Antiproliferative activity against human VCaP cells assessed as T/C value at 1 x 10^-2 uM incubated for 96 hrs by propidium iodide based 2D monolayer assay
# Procedure, shortened: as §1, with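 “Cells were kept in RPMI 1640 with 25 mM HEPES, 10% FCS and gentamicin at 37 °C under 5% CO2, and plated at 4,000-20,000 cells/well. After 24” for “After 24”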
# [5] = system: VCaP; test: Antiproliferative activity against human VCaP cells assessed as T/C value at 3.2 x 10^-2 uM incubated for 96 hrs by propidium iodide based 2D monolayer assay; procedure, shortened: as §2
# [6] = system: VCaP; test: Antiproliferative activity against human VCaP cells assessed as T/C value at 1 x 10^-1 uM incubated for 96 hrs by propidium iodide based 2D monolayer assay
# Procedure, shortened: as §1, with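 “Cells were kept in RPMI 1640 with 25 mM HEPES, 10% FCS and gentamicin at 37 °C under 5% CO2, and plated at 4,000-20,000 cells/well. After 24” for “After 24”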
# [7] = system: VCaP; test: Antiproliferative activity against human VCaP cells assessed as T/C value at 3.2 x 10^-1 uM incubated for 96 hrs by propidium iodide based 2D monolayer assay; procedure, shortened: as §2
# [8] = system: VCaP; test: Antiproliferative activity against human VCaP cells assessed as T/C value at 1 uM incubated for 96 hrs by propidium iodide based 2D monolayer assay
# Procedure, shortened: as §1, with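 “Cells were kept in RPMI 1640 with 25 mM HEPES, 10% FCS and gentamicin at 37 °C under 5% CO2, and plated at 4,000-20,000 cells/well. After 24” for “After 24”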
# [9] = system: VCaP; test: Antiproliferative activity against human VCaP cells assessed as T/C value at 3.2 uM incubated for 96 hrs by propidium iodide based 2D monolayer assay
# Procedure, shortened: as §1, with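 “Cells were kept in RPMI 1640 with 25 mM HEPES, 10% FCS and gentamicin at 37 °C under 5% CO2, and plated at 4,000-20,000 cells/well. After 24” for “After 24”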
# [10] = system: VCaP; test: Antiproliferative activity against human VCaP cells assessed as T/C value at 1 x 10^2 uM incubated for 96 hrs by propidium iodide based 2D monolayer assay
# Procedure, shortened: as §1, with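 “Cells were kept in RPMI 1640 with 25 mM HEPES, 10% FCS and gentamicin at 37 °C under 5% CO2, and plated at 4,000-20,000 cells/well. After 24” for “After 24”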
# [11] = system: LNCaP; test: Antiproliferative activity against human LNCAP cells assessed as T/C value at 1 x 10^-2 uM incubated for 96 hrs by propidium iodide based 2D monolayer assay
# Procedure, shortened: as §1, with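 “Cells were kept in RPMI 1640 with 25 mM HEPES, 10% FCS and gentamicin at 37 °C under 5% CO2, and plated at 4,000-20,000 cells/well. After 24” for “After 24”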
# [12] = system: LNCaP; test: Antiproliferative activity against human LNCAP cells assessed as T/C value at 3.2 x 10^-2 uM incubated for 96 hrs by propidium iodide based 2D monolayer assay
# Procedure, shortened: as §1, with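 “Cells were kept in RPMI 1640 with 25 mM HEPES, 10% FCS and gentamicin at 37 °C under 5% CO2, and plated at 4,000-20,000 cells/well. After 24” for “After 24”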
# [13] = system: LNCaP; test: Antiproliferative activity against human LNCAP cells assessed as T/C value at 3.2 x 10^-1 uM incubated for 96 hrs by propidium iodide based 2D monolayer assay
# Procedure, shortened: as §1, with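 “Cells were kept in RPMI 1640 with 25 mM HEPES, 10% FCS and gentamicin at 37 °C under 5% CO2, and plated at 4,000-20,000 cells/well. After 24” for “After 24”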
# [14] = system: LNCaP; test: Antiproliferative activity against human LNCAP cells assessed as T/C value at 1 uM incubated for 96 hrs by propidium iodide based 2D monolayer assay
# Procedure, shortened: as §1, with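 “Cells were kept in RPMI 1640 with 25 mM HEPES, 10% FCS and gentamicin at 37 °C under 5% CO2, and plated at 4,000-20,000 cells/well. After 24” for “After 24”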
# [15] = system: LNCaP; test: Antiproliferative activity against human LNCAP cells assessed as T/C value at 3.2 uM incubated for 96 hrs by propidium iodide based 2D monolayer assay
# Procedure, shortened: as §1, with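 “Cells were kept in RPMI 1640 with 25 mM HEPES, 10% FCS and gentamicin at 37 °C under 5% CO2, and plated at 4,000-20,000 cells/well. After 24” for “After 24”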
# [16] = system: LNCaP; test: Antiproliferative activity against human LNCAP cells assessed as T/C value at 1 x 10^1 uM incubated for 96 hrs by propidium iodide based 2D monolayer assay
# Procedure, shortened: as §1, with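 “Cells were kept in RPMI 1640 with 25 mM HEPES, 10% FCS and gentamicin at 37 °C under 5% CO2, and plated at 4,000-20,000 cells/well. After 24” for “After 24”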
# [17] = system: CWR22R; test: Antiproliferative activity against human 22Rv1 cells assessed as T/C value at 3.2 x 10^-3 uM incubated for 96 hrs by propidium iodide based 2D monolayer assay
# Procedure, shortened: as §1, with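 “Cells were kept in RPMI 1640 with 25 mM HEPES, 10% FCS and gentamicin at 37 °C under 5% CO2, and plated at 4,000-20,000 cells/well. After 24” for “After 24”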
# [18] = system: CWR22R; test: Antiproliferative activity against human 22Rv1 cells assessed as T/C value at 1 x 10^-2 uM incubated for 96 hrs by propidium iodide based 2D monolayer assay
# Procedure, shortened: as §1, with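 “Cells were kept in RPMI 1640 with 25 mM HEPES, 10% FCS and gentamicin at 37 °C under 5% CO2, and plated at 4,000-20,000 cells/well. After 24” for “After 24”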
# [19] = system: CWR22R; test: Antiproliferative activity against human 22Rv1 cells assessed as T/C value at 1 x 10^-1 uM incubated for 96 hrs by propidium iodide based 2D monolayer assay
# Procedure, shortened: as §1, with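 “Cells were kept in RPMI 1640 with 25 mM HEPES, 10% FCS and gentamicin at 37 °C under 5% CO2, and plated at 4,000-20,000 cells/well. After 24” for “After 24”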
# [20] = system: CWR22R; test: Antiproliferative activity against human 22Rv1 cells assessed as T/C value at 3.2 x 10^-1 uM incubated for 96 hrs by propidium iodide based 2D monolayer assay
# Procedure, shortened: as §1, with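 “Cells were kept in RPMI 1640 with 25 mM HEPES, 10% FCS and gentamicin at 37 °C under 5% CO2, and plated at 4,000-20,000 cells/well. After 24” for “After 24”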
# [21] = system: CWR22R; test: Antiproliferative activity against human 22Rv1 cells assessed as T/C value at 1 uM incubated for 96 hrs by propidium iodide based 2D monolayer assay
# Procedure, shortened: as §1, with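 “Cells were kept in RPMI 1640 with 25 mM HEPES, 10% FCS and gentamicin at 37 °C under 5% CO2, and plated at 4,000-20,000 cells/well. After 24” for “After 24”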
# [22] = system: CWR22R; test: Antiproliferative activity against human 22Rv1 cells assessed as T/C value at 3.2 uM incubated for 96 hrs by propidium iodide based 2D monolayer assay
# Procedure, shortened: as §1, with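 “Cells were kept in RPMI 1640 with 25 mM HEPES, 10% FCS and gentamicin at 37 °C under 5% CO2, and plated at 4,000-20,000 cells/well. After 24” for “After 24”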
# [23] = system: CWR22R; test: Antiproliferative activity against human 22Rv1 cells assessed as T/C value at 1 x 10^1 uM incubated for 96 hrs by propidium iodide based 2D monolayer assay
# Procedure, shortened: as §1, with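 “Cells were kept in RPMI 1640 with 25 mM HEPES, 10% FCS and gentamicin at 37 °C under 5% CO2, and plated at 4,000-20,000 cells/well. After 24” for “After 24”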
# [24] = system: CWR22R; test: Antiproliferative activity against human 22Rv1 cells assessed as T/C value at 1 x 10^2 uM incubated for 96 hrs by propidium iodide based 2D monolayer assay
# Procedure, shortened: as §1, with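 “Cells were kept in RPMI 1640 with 25 mM HEPES, 10% FCS and gentamicin at 37 °C under 5% CO2, and plated at 4,000-20,000 cells/well. After 24” for “After 24”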
# [25] = system: DU-145; test: Antiproliferative activity against human DU145 cells assessed as T/C value at 3.2 x 10^-3 uM incubated for 96 hrs by propidium iodide based 2D monolayer assay; procedure, shortened: as §1
# [26] = system: DU-145; test: Antiproliferative activity against human DU145 cells assessed as T/C value at 3.2 x 10^-2 uM incubated for 96 hrs by propidium iodide based 2D monolayer assay; procedure, shortened: as §1
# [27] = system: DU-145; test: Antiproliferative activity against human DU145 cells assessed as T/C value at 1 x 10^-1 uM incubated for 96 hrs by propidium iodide based 2D monolayer assay; procedure, shortened: as §1
# [28] = system: DU-145; test: Antiproliferative activity against human DU145 cells assessed as T/C value at 3.2 x 10^-1 uM incubated for 96 hrs by propidium iodide based 2D monolayer assay; procedure, shortened: as §1
# [29] = system: DU-145; test: Antiproliferative activity against human DU145 cells assessed as T/C value at 1 uM incubated for 96 hrs by propidium iodide based 2D monolayer assay; procedure, shortened: as §1
# [30] = system: DU-145; test: Antiproliferative activity against human DU145 cells assessed as T/C value at 3.2 uM incubated for 96 hrs by propidium iodide based 2D monolayer assay
# Procedure, shortened: as §1, with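 “Cells were kept in RPMI 1640 with 25 mM HEPES, 10% FCS and gentamicin at 37 °C under 5% CO2, and plated at 4,000-20,000 cells/well. After 24” for “After 24”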
# [31] = system: DU-145; test: Antiproliferative activity against human DU145 cells assessed as T/C value at 1 x 10^1 uM incubated for 96 hrs by propidium iodide based 2D monolayer assay; procedure, shortened: as §1
# [32] = system: DU-145; test: Antiproliferative activity against human DU145 cells assessed as T/C value at 1 x 10^2 uM incubated for 96 hrs by propidium iodide based 2D monolayer assay
# Procedure, shortened: as §1, with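 “Cells were kept in RPMI 1640 with 25 mM HEPES, 10% FCS and gentamicin at 37 °C under 5% CO2, and plated at 4,000-20,000 cells/well. After 24” for “After 24”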
structure (smiles),measurement,setting,value
CC(O)(COc1cccc(S(F)(F)(F)(F)F)c1)C(=O)Nc1cc(C(F)(F)F)cc(C(F)(F)F)c1 (racemic),IC50,[1],5.7 µM
same,IC70,[1],6.66 µM
same,IC50,[2],3 µM
same,IC70,[2],3.1 µM
same,IC50,[3],2.7 µM
same,IC70,[3],5.41 µM
same,T/C,[4],99%
same,T/C,[5],90%
same,T/C,[6],92%
same,T/C,[7],92%
same,T/C,[8],88%
same,T/C,[9],34%
same,T/C,[10],6%
same,T/C,[11],89%
same,T/C,[12],83%
same,T/C,[13],83%
same,T/C,[14],93%
same,T/C,[15],18%
same,T/C,[16],2%
same,T/C,[17],107%
same,T/C,[18],105%
same,T/C,[19],99%
same,T/C,[20],101%
same,T/C,[21],94%
same,T/C,[22],29%
same,T/C,[23],12%
same,T/C,[24],2%
same,T/C,[25],104%
same,T/C,[26],105%
same,T/C,[27],119%
same,T/C,[28],117%
same,T/C,[29],120%
same,T/C,[30],105%
same,T/C,[31],6%
same,T/C,[32],0%
